Assay results taken from ChEMBL document CHEMBL4613298, “GPBAR1 Activation by C6-Substituted Hyodeoxycholane Analogues Protect against Colitis” (ACS Med Chem Lett, 2020).
Calls of active or inactive are those of the source. The calls are words filed in the database; no cut-off is given here.

Tests used:
[1] = biological target: T1, Bile acid receptor (Homo sapiens) (UniProt Q96RI1); experiment: Agonist activity at GST-tagged FXR-LBD (unknown origin) assessed as biotinylated SRC-1 recruitment at 10 uM after 30 mins by Alpha Screen assay
T1 sequence (whole entry): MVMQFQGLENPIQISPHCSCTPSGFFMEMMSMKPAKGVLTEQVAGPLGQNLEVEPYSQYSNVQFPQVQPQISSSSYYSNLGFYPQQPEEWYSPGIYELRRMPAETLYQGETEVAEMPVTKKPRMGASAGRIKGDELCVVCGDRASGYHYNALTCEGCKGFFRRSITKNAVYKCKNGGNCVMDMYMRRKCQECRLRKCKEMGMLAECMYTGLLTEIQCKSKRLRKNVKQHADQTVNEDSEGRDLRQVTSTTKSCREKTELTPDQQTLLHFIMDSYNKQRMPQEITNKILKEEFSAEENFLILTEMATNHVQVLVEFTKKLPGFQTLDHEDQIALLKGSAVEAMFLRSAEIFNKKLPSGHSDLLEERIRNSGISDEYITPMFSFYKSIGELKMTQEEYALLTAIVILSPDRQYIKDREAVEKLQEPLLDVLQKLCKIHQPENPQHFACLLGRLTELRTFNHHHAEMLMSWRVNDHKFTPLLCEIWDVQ

[2] = biological target: T2, G-protein coupled bile acid receptor 1 (Homo sapiens) (UniProt Q8TDU6); experiment: Transactivation of human GPBAR1 receptor expressed in HEK293T cells at 10 to 50 uM after 18 hrs by cAMP response element driven renilla-luciferase dual reporter gene assay; format: functional, cell-based; details: HEK-293T
T2 sequence (whole entry): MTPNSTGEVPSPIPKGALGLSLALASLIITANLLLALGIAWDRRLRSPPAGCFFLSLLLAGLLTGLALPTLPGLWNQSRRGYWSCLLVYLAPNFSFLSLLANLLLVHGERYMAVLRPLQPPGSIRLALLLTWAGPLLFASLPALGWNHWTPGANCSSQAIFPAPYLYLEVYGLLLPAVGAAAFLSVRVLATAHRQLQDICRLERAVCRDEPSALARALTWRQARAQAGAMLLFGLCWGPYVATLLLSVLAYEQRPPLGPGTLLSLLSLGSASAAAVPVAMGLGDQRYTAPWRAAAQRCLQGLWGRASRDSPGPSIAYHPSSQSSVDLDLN

Homo sapiens = organism: Homo sapiens; experiment: Selectivity index, ratio of transactivation of human GPBAR1 receptor expressed in HEK293T cells assessed as maximum receptor activation at 10 uM to transactivation of human FXR (unknown origin) expressed in HepG2 cells co-expressing pSG5RXR/pGL4.70 assessed as maximum receptor activation at 10 uM; format: cell-based
Method in brief: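 Ratio of percent activity at GPBAR1 (HEK-293T, CRE-luciferase, 10 μM, vs TLCA 10 μM) to percent activity at FXR (HepG2, IR1-luciferase, 10 μM, vs CDCA 10 μM). Both taken from the same triplicate experiment.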

[3] = biological target: T1, Bile acid receptor (Homo sapiens); experiment: Transactivation of FXR (unknown origin) expressed in HepG2 cells co-expressing pSG5RXR/pGL4.70 assessed as maximum receptor activation at 10 uM after 18 hrs by IR1 driven dual renilla-luciferase reporter gene assay relative to relative to CDCA; format: cell-based
Method in brief: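 FXR reporter assay in HepG2 cells transfected with FXR and an IR1-driven luciferase reporter, compound at 10 μM. Efficacy is maximal IR1 transactivation relative to CDCA (10 μM). One experiment, triplicate.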

[4] = biological target: T2, G-protein coupled bile acid receptor 1 (Homo sapiens); experiment: Transactivation of human GPBAR1 receptor expressed in HEK293T cells assessed as maximum receptor activation at 10 uM after 18 hrs by cAMP response element driven renilla-luciferase dual reporter gene assay relative to TLCA; format: functional, cell-based; details: HEK-293T
Method in brief: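 HEK-293T cells transfected with GPBAR1 and a CRE-driven luciferase reporter, exposed to compound at 10 μM. Efficacy is maximal CRE transactivation as percent of that caused by TLCA (10 μM). One experiment, triplicate.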

[5] = biological target: T2, G-protein coupled bile acid receptor 1 (Homo sapiens); experiment: Agonist activity at GPBAR1 receptor in human THP1 cells assessed as reduction in LPS-induced IL-6 expression at 10 uM after 18 hrs by RT-PCR analysis; format: cell-based; details: THP-1
Method in brief: (§1)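 THP1 monocytic/macrophage cells primed with LPS, then coincubated with or without test agent at 10 μM; expression of cytokine genes (IL-1β, IL-6, TNF-α, IL-10) measured.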

[6] = biological target: T2, G-protein coupled bile acid receptor 1 (Homo sapiens); experiment: Agonist activity at GPBAR1 receptor in human THP1 cells assessed as reduction in LPS-induced IL-1beta expression at 10 uM after 18 hrs by RT-PCR analysis; format: cell-based; details: THP-1; method in brief: as §1
[7] = Aqueous solubility of compound in pH 7.4 PBS/MeOH at 10 mM after 24 hrs by LC-MS analysis; format: physicochemical; details: buffer, pH 7.4, 24 h, 10000 µM
[8] = biological target: T3, G-protein coupled bile acid receptor 1 (Homo sapiens, UniProt Q8TDU6); experiment: Agonist activity at human GPBAR1 receptor expressed in HEK293T cells after 18 hrs by cAMP response element driven renilla-luciferase dual reporter gene assay; format: functional, cell-based, HEK-293T
T3 sequence (Q8TDU6 whole entry): T2 sequence (whole entry)
Method in brief: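 GPBAR1 transactivation in transfected HEK-293T cells carrying a CRE-luciferase reporter; potency expressed as EC50. Data from one experiment run in triplicate.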

[9] = biological target: T2, G-protein coupled bile acid receptor 1 (Homo sapiens); experiment: Agonist activity at GPBAR1 receptor in human THP1 cells assessed as reduction in LPS-induced TNFalpha expression at 10 uM after 18 hrs by RT-PCR analysis; format: cell-based; details: THP-1; method in brief: as §1

Row | max activation [3] [%] | max activation [4] [%] | EC50 [8] [nM] | Structure (SMILES) | Activity [1] | Activity [2] | Selectivity Index (Homo sapiens) | Activity [5] | Activity [6] | solubility [7] | Activity [9]
1 |  |  |  | CCC[C@@]1(O)C[C@@H]2[C@H](CC[C@]3(C)[C@@H]([C@H](C)CC#N)CC[C@@H]23)[C@@]2(C)CC[C@@H](O)C[C@H]12 | inactive | inactive |  |  |  |  | 
2 | 3.1 | 67.1 |  | CCC[C@]1(O)C[C@H]2[C@@H]3CC[C@H]([C@H](C)CC#N)[C@@]3(C)CC[C@@H]2[C@@]2(C)CC[C@@H](O)C[C@@H]12 |  |  | 21.6 |  |  |  | 
3 |  |  |  | CC[C@@]1(O)C[C@@H]2[C@H](CC[C@]3(C)[C@@H]([C@H](C)CC#N)CC[C@@H]23)[C@@]2(C)CC[C@@H](O)C[C@H]12 | inactive | inactive |  |  |  |  | 
4 | 4.4 | 8.3 |  | C[C@H](CC#N)[C@H]1CC[C@H]2[C@@H]3C[C@](O)(Cc4ccccc4)[C@@H]4C[C@H](O)CC[C@]4(C)[C@H]3CC[C@]12C |  |  | 1.88 |  |  |  | 
5 |  |  |  | C=CC[C@@]1(O)C[C@@H]2[C@H](CC[C@]3(C)[C@@H]([C@H](C)CC#N)CC[C@@H]23)[C@@]2(C)CC[C@@H](O)C[C@H]12 | inactive | inactive |  |  |  |  | 
6 | 18.2 | 38.8 |  | C[C@H](CC#N)[C@H]1CC[C@H]2[C@@H]3C[C@@](O)(c4ccccc4)[C@@H]4C[C@H](O)CC[C@]4(C)[C@H]3CC[C@]12C |  |  | 2.13 |  |  |  | 
7 | 4.1 | 62.5 | 100 | C=CC[C@@]1(O)C[C@H]2[C@@H]3CC[C@H]([C@H](C)CC#N)[C@@]3(C)CC[C@@H]2[C@@]2(C)CC[C@@H](O)C[C@@H]12 |  |  | 15.2 |  |  |  | 
8 | 4.3 | 22.2 |  | CC(C)[C@]1(O)C[C@@H]2[C@H](CC[C@]3(C)[C@@H]([C@H](C)CC#N)CC[C@@H]23)[C@@]2(C)CC[C@@H](O)C[C@H]21 |  |  | 5.16 |  |  |  | 
9 |  |  |  | C[C@H](CC#N)[C@H]1CC[C@H]2[C@@H]3C[C@@](C)(O)[C@H]4C[C@H](O)CC[C@]4(C)[C@H]3CC[C@]12C | inactive | inactive |  |  |  |  | 
10 | 3.5 | 119 | 2650 | C[C@H](CC#N)[C@H]1CC[C@H]2[C@@H]3C[C@H](O)[C@@H]4C[C@H](O)CC[C@]4(C)[C@H]3CC[C@]12C |  |  | 33.9 |  |  |  | 
11 | 2.2 | 62.5 |  | C=C[C@]1(O)C[C@@H]2[C@H](CC[C@]3(C)[C@@H]([C@H](C)CC#N)CC[C@@H]23)[C@@]2(C)CC[C@@H](O)C[C@H]21 |  |  | 28.4 |  |  |  | 

Row | Structure (SMILES) | max activation [3] [%] | max activation [4] [%] | EC50 [8] [nM] | Activity [1] | Activity [2] | Selectivity Index (Homo sapiens) | Activity [5] | Activity [6] | solubility [7] | Activity [9]
12 | C[C@H](CC#N)[C@H]1CC[C@H]2[C@@H]3C[C@@](C)(O)[C@@H]4C[C@H](O)CC[C@]4(C)[C@H]3CC[C@]12C | 5.5 | 83.4 |  |  |  | 15.1 | Active | Active | Soluble | 
13 | C=CCCC[C@]1(O)C[C@H]2[C@@H]3CC[C@H]([C@H](C)CC#N)[C@@]3(C)CC[C@@H]2[C@@]2(C)CC[C@@H](O)C[C@@H]12 | 1.6 | 90.1 |  |  |  | 56.3 | Active | Active | Soluble | 
14 | CC[C@@]1(O)C[C@H]2[C@@H]3CC[C@H]([C@H](C)CC#N)[C@@]3(C)CC[C@@H]2[C@@]2(C)CC[C@@H](O)C[C@@H]12 | 6.6 | 65.9 |  |  |  | 9.9 | Active | Active | Soluble | Active
15 | C[C@H](CC#N)[C@H]1CC[C@H]2[C@@H]3C[C@](C)(O)[C@@H]4C[C@H](O)CC[C@]4(C)[C@H]3CC[C@]12C | 6.4 | 95.4 |  |  |  | 14.9 | Active | Active | Soluble | Active
